Source: ChEMBL document CHEMBL2311433, “Inhibition of protein glycation by urea and thiourea derivatives of glycine/proline conjugated benzisoxazole analogue - synthesis and structure-activity studies” (Eur J Med Chem, 2013)
Each block holds one compound with its values, some of them ahead of it.

Biological target: Albumin (Bos taurus, UniProt P02769)
Assay: Inhibition of glycation of bovine serum albumin assessed as advanced glycated end product measured after 7 days by spectrofluorimeter in presence of glucose anhydrous; call rule not given here
Method in brief: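 BSA (10 mg/mL) incubated with anhydrous glucose (50 mg/mL) in 67 mM sodium phosphate buffer, pH 7.4, containing 3 mM sodium azide; compounds dissolved in DMSO. Incubation 37 °C for 7 days. Then 100% trichloroacetic acid added and the mixture centrifuged at 15,000 rpm, 4 min, 4 °C. A PBS, pH 10, was also prepared.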

Chain of Albumin (P02769 whole entry): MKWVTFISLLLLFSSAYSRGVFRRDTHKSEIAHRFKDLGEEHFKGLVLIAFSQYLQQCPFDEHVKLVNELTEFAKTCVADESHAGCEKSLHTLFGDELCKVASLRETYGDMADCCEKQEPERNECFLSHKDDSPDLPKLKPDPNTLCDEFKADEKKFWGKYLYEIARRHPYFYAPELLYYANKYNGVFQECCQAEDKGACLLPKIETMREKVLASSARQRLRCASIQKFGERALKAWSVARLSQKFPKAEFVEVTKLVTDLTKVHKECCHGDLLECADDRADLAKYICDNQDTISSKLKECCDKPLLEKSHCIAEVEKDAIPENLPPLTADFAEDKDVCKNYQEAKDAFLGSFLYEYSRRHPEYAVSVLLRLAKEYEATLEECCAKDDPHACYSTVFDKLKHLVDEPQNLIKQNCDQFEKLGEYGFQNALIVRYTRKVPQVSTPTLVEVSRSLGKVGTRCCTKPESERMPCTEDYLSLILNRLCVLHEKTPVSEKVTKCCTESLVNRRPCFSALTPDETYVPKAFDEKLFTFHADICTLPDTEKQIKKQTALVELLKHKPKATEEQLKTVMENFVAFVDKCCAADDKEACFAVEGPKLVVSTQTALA

SMILES: COc1ccccc1NC(=S)NCC(=O)N1CCC(c2noc3cc(F)ccc23)CC1
IC50 (read-out: IC50): 4.1 µM

SMILES: O=C(C1CCCN1C(=S)Nc1ccc(Cl)cc1)N1CCC(c2noc3cc(F)ccc23)CC1 (stereo not given)
IC50 (read-out: IC50): 59.4 µM

SMILES: O=C(C1CCCN1C(=O)Nc1ccc(Cl)cc1)N1CCC(c2noc3cc(F)ccc23)CC1 (stereo not given)
IC50 (read-out: IC50): 60.3 µM

SMILES: O=C(C1CCCN1C(=O)Nc1ccccc1F)N1CCC(c2noc3cc(F)ccc23)CC1 (stereo not given)
IC50 (read-out: IC50): 54.8 µM

SMILES: COc1ccccc1NC(=S)N1CCCC1C(=O)N1CCC(c2noc3cc(F)ccc23)CC1 (stereo not given)
IC50 (read-out: IC50): 5.2 µM

SMILES: O=C(C1CCCN1C(=O)Nc1cccc(Cl)c1)N1CCC(c2noc3cc(F)ccc23)CC1 (stereo not given)
IC50 (read-out: IC50): 145 µM

SMILES: O=C(NCC(=O)N1CCC(c2noc3cc(F)ccc23)CC1)Nc1ccccc1
IC50 (read-out: IC50): 390 µM

SMILES: O=C(C1CCCN1C(=O)Nc1ccc(Br)cc1)N1CCC(c2noc3cc(F)ccc23)CC1 (stereo not given)
IC50 (read-out: IC50): 6.8 µM

SMILES: C[C@@H]1O[C@@H](OC[C@H]2O[C@@H](Oc3c(-c4ccc(O)c(O)c4)oc4cc(O)cc(O)c4c3=O)[C@H](O)[C@@H](O)[C@@H]2O)[C@H](O)[C@H](O)[C@H]1O [RUTIN]
IC50 (read-out: IC50): 41.9 µM

SMILES: O=C(C1CCCN1C(=S)Nc1cccc(Br)c1)N1CCC(c2noc3cc(F)ccc23)CC1 (stereo not given)
IC50 (read-out: IC50): 4.7 µM

SMILES: O=C(NCC(=O)N1CCC(c2noc3cc(F)ccc23)CC1)Nc1ccccc1F
IC50 (read-out: IC50): 55.5 µM

SMILES: COc1ccc(NC(=S)NCC(=O)N2CCC(c3noc4cc(F)ccc34)CC2)cc1
IC50 (read-out: IC50): 3.6 µM

SMILES: O=C(C1CCCN1C(=S)Nc1cccc(Cl)c1)N1CCC(c2noc3cc(F)ccc23)CC1 (stereo not given)
IC50 (read-out: IC50): 126 µM

SMILES: O=C(C1CCCN1C(=O)Nc1ccc(F)cc1)N1CCC(c2noc3cc(F)ccc23)CC1 (stereo not given)
IC50 (read-out: IC50): 76.1 µM

SMILES: O=C(NCC(=O)N1CCC(c2noc3cc(F)ccc23)CC1)Nc1ccc(Br)cc1
IC50 (read-out: IC50): 8.5 µM

SMILES: O=C(C1CCCN1C(=S)Nc1ccc(F)cc1)N1CCC(c2noc3cc(F)ccc23)CC1 (stereo not given)
IC50 (read-out: IC50): 70.9 µM

SMILES: O=C(NCC(=O)N1CCC(c2noc3cc(F)ccc23)CC1)Nc1cccc(Cl)c1
IC50 (read-out: IC50): 144 µM

SMILES: COc1ccccc1NC(=O)N1CCCC1C(=O)N1CCC(c2noc3cc(F)ccc23)CC1 (stereo not given)
IC50 (read-out: IC50): 30.6 µM

SMILES: O=C(C1CCCN1C(=S)Nc1ccccc1)N1CCC(c2noc3cc(F)ccc23)CC1 (stereo not given)
IC50 (read-out: IC50): 295 µM

The remaining lines, values ahead:

IC50 (read-out: IC50): 33.4 µM
SMILES: COc1cccc(NC(=O)N2CCCC2C(=O)N2CCC(c3noc4cc(F)ccc34)CC2)c1 (stereo not given)

IC50 (read-out: IC50): 21.1 µM
SMILES: COc1cccc(NC(=O)NCC(=O)N2CCC(c3noc4cc(F)ccc34)CC2)c1

IC50 (read-out: IC50): 22.1 µM
SMILES: COc1ccc(NC(=O)N2CCCC2C(=O)N2CCC(c3noc4cc(F)ccc34)CC2)cc1 (stereo not given)

IC50 (read-out: IC50): 4.9 µM
SMILES: O=C(CNC(=S)Nc1cccc(Br)c1)N1CCC(c2noc3cc(F)ccc23)CC1

IC50 (read-out: IC50): 83.9 µM
SMILES: O=C(NCC(=O)N1CCC(c2noc3cc(F)ccc23)CC1)Nc1ccc(Cl)cc1

IC50 (read-out: IC50): 340 µM
SMILES: O=C(C1CCCN1C(=O)Nc1ccccc1)N1CCC(c2noc3cc(F)ccc23)CC1 (stereo not given)

IC50 (read-out: IC50): 6.9 µM
SMILES: O=C(C1CCCN1C(=O)Nc1cccc(Br)c1)N1CCC(c2noc3cc(F)ccc23)CC1 (stereo not given)

IC50: Not Active
SMILES: CC(C)(C)OC(=O)NCC(=O)N1CCC(c2noc3cc(F)ccc23)CC1

IC50 (read-out: IC50): 3.9 µM
SMILES: COc1ccc(NC(=S)N2CCCC2C(=O)N2CCC(c3noc4cc(F)ccc34)CC2)cc1 (stereo not given)

IC50 (read-out: IC50): 7.8 µM
SMILES: O=C(C1CCCN1C(=S)Nc1ccccc1Br)N1CCC(c2noc3cc(F)ccc23)CC1 (stereo not given)

IC50 (read-out: IC50): 7.8 µM
SMILES: O=C(C1CCCN1C(=S)Nc1ccccc1F)N1CCC(c2noc3cc(F)ccc23)CC1 (stereo not given)

IC50 (read-out: IC50): 100 µM
SMILES: O=C(NCC(=O)N1CCC(c2noc3cc(F)ccc23)CC1)Nc1cccc(F)c1

IC50 (read-out: IC50): 9.1 µM
SMILES: O=C(CNC(=S)Nc1ccccc1F)N1CCC(c2noc3cc(F)ccc23)CC1

IC50 (read-out: IC50): 20.2 µM
SMILES: COc1ccccc1NC(=O)NCC(=O)N1CCC(c2noc3cc(F)ccc23)CC1

IC50 (read-out: IC50): 19.5 µM
SMILES: COc1ccc(NC(=O)NCC(=O)N2CCC(c3noc4cc(F)ccc34)CC2)cc1

IC50: Not Active
SMILES: O=C(CNC(=S)Nc1cccc(Cl)c1)N1CCC(c2noc3cc(F)ccc23)CC1

IC50 (read-out: IC50): 6.3 µM
SMILES: O=C(CNC(=S)Nc1ccccc1Br)N1CCC(c2noc3cc(F)ccc23)CC1

IC50 (read-out: IC50): 75.8 µM
SMILES: O=C(NCC(=O)N1CCC(c2noc3cc(F)ccc23)CC1)Nc1ccc(F)cc1

IC50 (read-out: IC50): 70.3 µM
SMILES: O=C(CNC(=S)Nc1ccc(F)cc1)N1CCC(c2noc3cc(F)ccc23)CC1

IC50 (read-out: IC50): 9.3 µM
SMILES: O=C(NCC(=O)N1CCC(c2noc3cc(F)ccc23)CC1)Nc1cccc(Br)c1

IC50 (read-out: IC50): 117 µM
SMILES: O=C(C1CCCN1C(=O)Nc1cccc(F)c1)N1CCC(c2noc3cc(F)ccc23)CC1 (stereo not given)

IC50: Not Active
SMILES: O=C(CNC(=S)Nc1ccc(Cl)cc1)N1CCC(c2noc3cc(F)ccc23)CC1

IC50 (read-out: IC50): 20.5 µM
SMILES: COc1cccc(NC(=S)N2CCCC2C(=O)N2CCC(c3noc4cc(F)ccc34)CC2)c1 (stereo not given)

IC50 (read-out: IC50): 380 µM
SMILES: O=C(CNC(=S)Nc1ccccc1)N1CCC(c2noc3cc(F)ccc23)CC1

IC50 (read-out: IC50): 15.3 µM
SMILES: COc1cccc(NC(=S)NCC(=O)N2CCC(c3noc4cc(F)ccc34)CC2)c1

IC50: Not Active
SMILES: CC(C)(C)OC(=O)N1CCCC1C(=O)N1CCC(c2noc3cc(F)ccc23)CC1 (stereo not given)
